Assay results from ChEMBL document CHEMBL4513216, “Probing the Open Global Health Chemical Diversity Library for Multistage-Active Starting Points for Next-Generation Antimalarials” (ACS Infect Dis, 2020).

Assay: Toxicity liver stage against HepG2, at 10uM
Assay type: cell-based
Set-up: test concentration 10 uM, cell line HepG2-A16-CD81EGFP
Settings: human, HepG2-A16-CD81EGFP cells; read-out: INHIBITION
In short: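 Uninfected HepG2-A16-CD81EGFP cells, 3 × 10^3 per well, 1536-well, plated on prespotted compound at 10 μM final, parasite-free screening media added to match infected plates; puromycin 10 μM positive, DMSO 0.5% negative; run in parallel with 48 h PbLuc assay at 37 °C, 5% CO2; viability by CellTiter-Glo luminescence, normalized to controls.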

Molecule `CC1=C[C@@H](CN2CCC(O)CC2)[C@H](C(C)C)C[C@H]1Cc1nnc(C)o1` has a cytotoxicity at 10 µM of 0.788%.
For `COCCNc1c(-c2ccc(Cl)cc2)c(=O)c1=O`, the cytotoxicity at 10 µM was -1.99%.
In the case of `O=S1(=O)c2cccnc2OC(Cc2ccccc2)CN1CC1CC1` (configuration not stated), the cytotoxicity at 10 µM is reported as -2.46%.
Work on `CN1C(=O)C2(CC(=O)Nc3c2cnn3C(C)(C)C)c2ccccc21` (configuration not stated) yielded a cytotoxicity at 10 µM of -4.5%.
`Cc1c(C2CC(=O)Nc3c2cnn3C(C)C)cnn1C` (configuration not stated) showed a cytotoxicity at 10 µM of -6.72%.
`Cc1cc(C(=O)N2CCN(c3nc4c(C)cccc4s3)CC2)no1` showed a cytotoxicity at 10 µM of 12.1%.
Molecule `CCCC(=O)N1CCC2(CC1)COC2` has a cytotoxicity at 10 µM of 1.58%.
Work on `CCS(=O)(=O)N1CCOC2(CCCN(c3cccc(C#N)c3)C2)C1` (configuration not stated) yielded a cytotoxicity at 10 µM of 0.341%.
In the case of `CN(C)c1ncc2c(n1)C1(CCN(Cc3cccnc3)C1)COC2` (configuration not stated), the cytotoxicity at 10 µM is reported as 9.05%.
Molecule `CCOC1COC2(CCN(Cc3ccc4c(c3)OCO4)CC2)C1` (configuration not stated) has a cytotoxicity at 10 µM of 6.94%.
`CN(C)CCN1CCCC12CCN(C(=O)c1cnccn1)CC2` showed a cytotoxicity at 10 µM of 4.99%.
With `CCC(CC)CN1CCN(CC(=O)Nc2cccc3nsnc23)CC1` the cytotoxicity at 10 µM was 6.16%.
With `O=C(c1cccnc1)N1Cc2ccccc2OCC1Cn1ccnc1` (configuration not stated) the cytotoxicity at 10 µM was 1.68%.
Molecule `CNC(=O)c1sc2ccccc2c1CC1CCCN1Cc1cnc(C)s1` (configuration not stated) has a cytotoxicity at 10 µM of 2.59%.
Molecule `CC(=O)N1CCN([C@@H]2CC[C@@H](NC(=O)c3ccc(C)nc3)[C@H]2O)CC1` has a cytotoxicity at 10 µM of -3.08%.
Molecule `CCc1nnc(S(=O)(=O)Cc2cc(Cl)c3c(c2)OCO3)n1C` has a cytotoxicity at 10 µM of -46.3%.
`Cc1cccc(NCc2nc(C)ccc2O)c1` gave a cytotoxicity at 10 µM of -3.59%.
Molecule `Cc1ccn(Cc2nc(CC(C)C)no2)c(=O)c1` has a cytotoxicity at 10 µM of 6.21%.
With `CCC(C)(C)NC(=O)c1scnc1Cl` the cytotoxicity at 10 µM was -0.47%.
With `CCc1ccc(C(NC(=O)CN(C)S(C)(=O)=O)C(C)(C)C)o1` (configuration not stated) the cytotoxicity at 10 µM was -1.76%.
Molecule `CCNC(=O)c1ccc(NC2CCOC3(CCCC3)C2)nn1` (configuration not stated) has a cytotoxicity at 10 µM of -5%.
`Cc1cnc(C(NC(=O)NCc2nc(C3CC3)no2)C2CC2)s1` (configuration not stated) gave a cytotoxicity at 10 µM of 4.34%.
Molecule `CN(CCC#N)C(=O)CN1CCCN(Cc2noc(C3CC3)n2)CC1` has a cytotoxicity at 10 µM of 6.39%.
With `CNC(=O)NC(=O)C(NCc1ccccc1)c1ccccc1` (configuration not stated) the cytotoxicity at 10 µM was -52.9%.
In the case of `CCNC(=O)NCc1ccc(CN2CCCC(C)C2)cc1` (configuration not stated), the cytotoxicity at 10 µM is reported as -5.03%.
In the case of `CC(SCC(=O)NC(N)=O)c1ccccc1F` (configuration not stated), the cytotoxicity at 10 µM is reported as 2.96%.
For `COCCn1cc(C(=O)N2CCCC2c2ccccc2C)ccc1=O` (configuration not stated), the cytotoxicity at 10 µM was 7.69%.
`Cc1[nH]ncc1CCCNC(=O)Nc1ccccc1` gave a cytotoxicity at 10 µM of -2.2%.
In the case of `Cc1cc(N2CCN(C(=O)c3cc(Cl)c[nH]3)CC2)nc(C(C)C)n1`, the cytotoxicity at 10 µM is reported as 3.49%.
`CC(C)C(=O)Nc1ccc(Sc2nncn2C)c(Cl)c1` showed a cytotoxicity at 10 µM of -1.18%.
With `NC(=O)CN1CCC(NC(=O)N2CCCC2c2ccncc2)CC1` (configuration not stated) the cytotoxicity at 10 µM was 10.5%.
`CN(Cc1nnc(-c2ccco2)o1)Cc1nc2c(s1)CCCC2` gave a cytotoxicity at 10 µM of 1.13%.
With `CSCC(C)(O)CNc1ncccc1I` (configuration not stated) the cytotoxicity at 10 µM was -2.36%.
In the case of `CN(C)C(CNCc1nc(-c2ccsc2)no1)c1ccco1` (configuration not stated), the cytotoxicity at 10 µM is reported as 10.2%.
With `COc1ccc(C(C)N2CCC(C(=O)N(C)C)CC2)cc1Cl` (configuration not stated) the cytotoxicity at 10 µM was -52.5%.
`COc1ncccc1CN1Cc2nccn2CC(Cn2cccn2)C1` (configuration not stated) showed a cytotoxicity at 10 µM of -106%.
Work on `CCS(=O)(=O)N1CC[C@@H]2[C@H]1CCC(=O)N2CCOC` yielded a cytotoxicity at 10 µM of -104%.
Work on `COCCC(=O)N1C[C@H]2CCC[C@@]2(COC)C1` yielded a cytotoxicity at 10 µM of 6.75%.
`CC(C)N(C)Cc1nnc2n1CCCN(c1cnccn1)C2` gave a cytotoxicity at 10 µM of 0.0861%.
In the case of `O=C(CC1CC1)N1C[C@H]2CCN[C@H]2C1`, the cytotoxicity at 10 µM is reported as 5.75%.
For `CN(C)Cc1nc2c(o1)CN(C(=O)c1ccncc1F)C2`, the cytotoxicity at 10 µM was -114%.
For `CS(=O)(=O)NCc1cc(-c2cc(F)cc(F)c2)nc(N2CC[C@H](O)C2)n1`, the cytotoxicity at 10 µM was -9.58%.
`Cc1nc(CN2CCCCC2CCc2cccs2)co1` (configuration not stated) gave a cytotoxicity at 10 µM of -2.36%.
Molecule `Cc1ncoc1C(=O)N1CCOC(CC2CCCCC2)C1` (configuration not stated) has a cytotoxicity at 10 µM of -1.33%.
Molecule `CCOc1c(CNC2CSCCSC2)cccc1OC` has a cytotoxicity at 10 µM of 10.8%.
Molecule `COCCCN1C(=O)CC[C@H]2CN(c3cc(C(N)=O)ccn3)CC[C@H]21` has a cytotoxicity at 10 µM of 4.12%.
For `CCC(CC)CN(C)Cc1nc(-c2ccccc2NS(C)(=O)=O)oc1C`, the cytotoxicity at 10 µM was -7.69%.
Molecule `CCOc1ccc(-c2c(-c3ccccc3)ncn2C2CCNC2)cn1` (configuration not stated) has a cytotoxicity at 10 µM of -51.9%.
Molecule `CN1CC2(CCN(c3nc(N)nc4c3CCNC4)CC2)OC1=O` has a cytotoxicity at 10 µM of -5.66%.
Work on `CCc1nc(C)c(C2CC(=O)Nc3c2c(-c2ccccn2)nn3C)[nH]1` (configuration not stated) yielded a cytotoxicity at 10 µM of -6.37%.
With `C[C@@H]1CN(c2ccc(C#N)cn2)CC[C@@]1(O)C1CCOCC1` the cytotoxicity at 10 µM was -1.5%.
Work on `CC(=O)c1ccccc1-c1nc(CC2CCN(C)CC2)no1` yielded a cytotoxicity at 10 µM of -17.5%.
For `CS(=O)(=O)NCCNc1ncnc2cccc(F)c12`, the cytotoxicity at 10 µM was 3.17%.
For `CNc1ncc(CN(C)c2nc(C3CCCC3)nc3c2cnn3C)cn1`, the cytotoxicity at 10 µM was 24.1%.
With `COCCCC1(CO)CCCN(C(=O)c2cnc(C3CC3)nc2)C1` (configuration not stated) the cytotoxicity at 10 µM was -39.7%.
In the case of `O=C1CCC(=O)N1c1nn(Cc2c(F)cccc2Cl)cc1Cl`, the cytotoxicity at 10 µM is reported as -11.3%.
Molecule `CC(=O)N(C)CCCc1cc(-c2ccccc2)no1` has a cytotoxicity at 10 µM of -7.16%.
With `CC(NC(=O)NCCCn1cncn1)c1ccc(C#N)cc1` (configuration not stated) the cytotoxicity at 10 µM was -2.6%.
Molecule `CC(C)c1ncc2c(n1)CN(Cc1nnc(Cc3ccccc3)o1)CC2` has a cytotoxicity at 10 µM of -12.6%.
Work on `COC(=O)NCC(=O)NCc1nn(-c2ccccc2)c2c1CCC2` yielded a cytotoxicity at 10 µM of -7.72%.
In the case of `Cc1csc(N2CCN(C(=O)C3(C#N)CCCCC3)CC2)n1`, the cytotoxicity at 10 µM is reported as -8.45%.
With `CCC(C)(C)NC(=O)Cn1nc(C)nc1-c1cccc(C)c1` the cytotoxicity at 10 µM was -8.44%.
In the case of `CC(C)Cc1cc(NC(=O)c2ccc[nH]2)n(C)n1`, the cytotoxicity at 10 µM is reported as -6.56%.
In the case of `Cc1cc(C)n(CC2CCCN2CCCS(N)(=O)=O)n1` (configuration not stated), the cytotoxicity at 10 µM is reported as -4.1%.
In the case of `CN1CCN(c2cc(CNC(=O)c3ccc(=O)[nH]n3)ccn2)CC1`, the cytotoxicity at 10 µM is reported as -15%.
`Cc1ccccc1-c1cc(C(=O)N2CCn3c(C)nnc3C2)[nH]n1` gave a cytotoxicity at 10 µM of -5.82%.
With `CCOc1ccccc1C(CC(=O)Nc1ccc(C)cn1)NC(C)=O` (configuration not stated) the cytotoxicity at 10 µM was -10.7%.
`Cn1cc(C2CCCN2C(=O)CCCOCc2ccccc2)cn1` (configuration not stated) showed a cytotoxicity at 10 µM of -10.2%.
`CC(C)N(CC(N)=O)Cc1csc(Cc2ccccc2)n1` gave a cytotoxicity at 10 µM of -2.32%.
In the case of `Cn1cnc2c1CCN(CCCOc1ccc(C#N)cc1)C2`, the cytotoxicity at 10 µM is reported as -12.4%.
`CCN1CCC(NC(=O)CN2CCc3c(nc(C4CC4)n3C)C2)CC1` gave a cytotoxicity at 10 µM of -10.2%.
Molecule `COc1ccccc1CN1CCCCC1c1n[nH]cc1-c1cc(C)no1` (configuration not stated) has a cytotoxicity at 10 µM of 13.6%.
`c1coc(CN2C[C@@H]3CN(Cc4ccoc4)CCO[C@@H]3C2)c1` showed a cytotoxicity at 10 µM of -3.87%.
In the case of `O=C(c1cscn1)N1CCC2(CN(Cc3ccncc3)C2)C1`, the cytotoxicity at 10 µM is reported as 6.82%.
With `COCCNC(=O)[C@H]1CN(Cc2csc(C)n2)C[C@H]2OCC[C@@H]12` the cytotoxicity at 10 µM was 9.9%.
`c1cnc(NCc2nnn3c2CN(Cc2cccs2)CCC3)nc1` gave a cytotoxicity at 10 µM of 10.1%.
For `Cn1cccc1CN1CCC2(CC1)CC(Oc1cccnc1)C2`, the cytotoxicity at 10 µM was 13.4%.
In the case of `COCCN1C[C@@H]2CN(Cc3ccc(C)s3)CCC[C@]2(C(=O)O)C1`, the cytotoxicity at 10 µM is reported as -96.8%.
`Cc1cccc(C(=O)N2CCC3(CCN(c4cnn(C)c4)C3=O)C2)n1` (configuration not stated) showed a cytotoxicity at 10 µM of 5.05%.
`Cc1nc(CO[C@H]2CN(C(=O)c3cnoc3C)[C@@H]3COC[C@H]23)cs1` gave a cytotoxicity at 10 µM of -107%.
Molecule `COc1cccc(CCN2C[C@H]3CCNCC[C@H]3S2(=O)=O)c1` has a cytotoxicity at 10 µM of -8.35%.
`Cc1ccc(CN2C[C@@H]3CC[C@H]2CN(Cc2[nH]cnc2C)C3)o1` showed a cytotoxicity at 10 µM of -6.81%.
